According to ChEMBL document CHEMBL1138577, “Design, synthesis of 8-alkoxy-5,6-dihydro-[1,2,4]triazino[4,3-a]quinolin-1-ones with anticonvulsant activity” (Eur J Med Chem, 2009):
Activity calls are given as the source filed them. The rule behind the calls is not given here.

How the values were obtained:
[1] = test system: Mus musculus; assay: Anticonvulsant activity in ip dosed C57B/6 mouse assessed as protection against maximal electroshock-induced seizures administered before 30 mins of MES induction; assay type: functional; details: C57B/6, ip, 0.5 h
Outline: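 Compound in polyethyleneglycol-400 given ip to C57B/6 mice (18–25 g, 10 per group) over a dose range. 30 min post-dose, 60-Hz alternating current, 50 mA, applied via corneal electrodes for 0.2 s. Protection scored as abolition of hind-leg tonic maximal extension; doses spanning 10–90% protection used to derive ED50.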

[2] = species: Mus musculus; assay: Protective index, ratio of TD50 for neurotoxicity in C57B/6 mouse to ED50 for anticonvulsant activity in C57B/6 mouse; assay type: functional
Outline: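 PI computed as TD50 (rotarod neurotoxicity) divided by ED50 (MES test), both in ip-dosed C57B/6 mice, compounds in PEG-400, tested 30 min post-dose.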

[3] = test system: Mus musculus; assay: Anticonvulsant activity in ip dosed C57B/6 mouse assessed as protection against strychnine-induced seizures administered before 30 mins of strychnine induction measured for 30 mins; assay type: functional, organism-based
Outline: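 C57B/6 mice (18–25 g, groups of 10) received compound ip in polyethyleneglycol-400; 30 min later strychnine chlorhydrate in saline (1.2 mg/mL, 1 mL/kg) given sc, a dose convulsing all naïve animals. Mice observed individually for 30 min.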

[4] = test system: Mus musculus; assay: Anticonvulsant activity in ip dosed C57B/6 mouse assessed as protection against pentylenetetrazole-induced seizures administered before 30 mins of pentylenetetrazole induction; assay type: functional; details: C57B/6, ip, 0.5 h
Outline: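 Pentylenetetrazole 85 mg/kg sc, a dose convulsing 100% of naïve animals, given 30 min after ip compound (PEG-400 vehicle, several doses) to C57B/6 mice, 18–25 g, groups of 10. ED50 calculated as dose preventing tonic convulsions in 50% of animals.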

[5] = Neurotoxicity in C57B/6 mouse assessed as inability to maintain equilibrium on 1-in diameter rod for 1 min after 30 mins by rotarod test; assay type: toxicity, organism-based; details: in vivo
Outline: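 Rotarod neurotoxicity: C57B/6 mice (18–25 g, groups of 10) dosed ip with compound in polyethyleneglycol-400 over a dose range; 30 min later placed on 1-in. knurled rod rotating at 6 rpm for 1 min. Toxicity = failure to keep equilibrium in each of three trials; doses spanning 10–90% used for TD50.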

[6] = test system: Mus musculus; assay: Anticonvulsant activity in ip dosed C57B/6 mouse assessed as protection against 3 mercaptopropionic acid-induced seizures administered before 30 mins of 3 mercaptopropionic acid induction measured after 1 hr; assay type: functional; details: C57B/6, ip
Outline: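 C57B/6 mice (18–25 g), groups of 10, given test compound ip in polyethyleneglycol-400 across a dose range; 30 min later 3-MP 40 mg/kg in saline injected sc. Endpoint: prevention of tonic convulsions; ED50 calculated as dose protecting 50% of animals.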

[7] = test system: Mus musculus; assay: Anticonvulsant activity in ip dosed C57B/6 mouse assessed as protection against thiosemicarbazide-induced seizures administered before 30 mins of thiosemicarbazide induction measured after 1 hr; assay type: functional; details: C57B/6, ip
Outline: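 Thiosemicarbazide 50 mg/kg ip, a dose convulsing 100% of animals, given 30 min after ip test compound (PEG-400, various doses) to C57B/6 mice (18–25 g, n=10/group). Tonic convulsions scored; ED50 calculated as dose preventing them in 50% of treated animals.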

[8] = test system: Mus musculus; assay: Anticonvulsant activity in ip dosed C57B/6 mouse assessed as protection against isoniazid-induced seizures administered before 30 mins of isoniazid induction measured for 1 hr; assay type: functional; details: C57B/6, ip
Outline: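 Mice (C57B/6, 18–25 g; n=10 per group) dosed ip with compound in PEG-400 at several doses, then challenged 30 min later with isoniazid 250 mg/kg ip, a dose convulsing all naïve animals. Housed singly and watched 1 h for tonic convulsions; ED50 = dose preventing them in 50% of animals.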

| SMILES | ED50 [1] [mg/kg] | other results |
| --- | --- | --- |
| O=c1cnnc2n1-c1ccc(OCc3ccc(F)cc3)cc1CC2 | 38 |  |
| COc1ccc(COc2ccc3c(c2)CCc2nncc(=O)n2-3)cc1OC | 45.6 |  |
| COc1ccc(COc2ccc3c(c2)CCc2nncc(=O)n2-3)cc1 | 56.8 |  |
| O=c1cnnc2n1-c1ccc(OCc3ccccc3)cc1CC2 | 22.8 |  |
| CCCCOc1ccc2c(c1)CCc1nncc(=O)n1-2 | 22.7 |  |
| O=c1cnnc2n1-c1ccc(OCc3ccc(Br)cc3)cc1CC2 | 64.2 |  |
| CCOc1ccc2c(c1)CCc1nncc(=O)n1-2 | 39.4 |  |
| O=c1cnnc2n1-c1ccc(OCc3cccc(F)c3)cc1CC2 | 31.7 |  |
| Cc1ccc(COc2ccc3c(c2)CCc2nncc(=O)n2-3)cc1 | 27.4 |  |
| O=c1cnnc2n1-c1ccc(OCc3ccc(Cl)cc3Cl)cc1CC2 | 26.4 |  |
| NC(=O)N1c2ccccc2C=Cc2ccccc21 [CARBAMAZEPINE] |  | PI [2]: 6.4; ED50 [3]: inactive |
| CCCCCCOc1ccc2c(c1)CCc1nnc(C)c(=O)n1-2 | > 100 |  |
| c1ccc(COc2ccc3c(c2)CCc2nncn2-3)cc1 |  | ED50 [4]: 24 mg/kg |
| CCCCCCCCOc1ccc2c(c1)CCc1nncc(=O)n1-2 | 12.7 | TD50 at 30 min [5]: 98.6 mg/kg; PI [2]: 7.76 |
| CCCOc1ccc2c(c1)CCc1nncc(=O)n1-2 | 32.9 |  |
| CCCCCCCCCCCCOc1ccc2c(c1)CCc1nncc(=O)n1-2 | 54.8 |  |
| O=c1cnnc2n1-c1ccc(OCc3cccc(Cl)c3)cc1CC2 | 22.8 | ED50 [4]: 11.3 mg/kg; ED50 [6]: 11.8 mg/kg; ED50 [3]: inactive; ED50 [7]: 15.8 mg/kg; ED50 [8]: 19.7 mg/kg |
| Cc1nnc2n(c1=O)-c1ccc(OCc3ccccc3)cc1CC2 | > 100 |  |
| O=c1cnnc2n1-c1ccc(OCc3ccccc3Br)cc1CC2 | 16.4 | TD50 at 30 min [5]: 132 mg/kg; PI [2]: 8 |
| O=c1cnnc2n1-c1ccc(OCc3ccccc3F)cc1CC2 | 23.7 |  |
| O=c1cnnc2n1-c1ccc(OCc3c(Cl)cccc3Cl)cc1CC2 | 20.5 |  |
| O=c1cnnc2n1-c1ccc(OCc3ccccc3Cl)cc1CC2 | 13.7 | TD50 at 30 min [5]: 106 mg/kg; PI [2]: 7.7 |
| CCCCCCCOc1ccc2c(c1)CCc1nncc(=O)n1-2 | 11.4 | TD50 at 30 min [5]: 114 mg/kg; PI [2]: 10 |
| O=C1CCc2cc(OCc3ccccc3)ccc2N1 | 29.6 |  |
| CCCCCCOc1ccc2c(c1)CCc1nncc(=O)n1-2 | 19.7 | TD50 at 30 min [5]: 82.2 mg/kg; PI [2]: 4.2 |
| O=c1cnnc2n1-c1ccc(OCc3ccc(Cl)cc3)cc1CC2 | 32.9 |  |
| CCCCCOc1ccc2c(c1)CCc1nncc(=O)n1-2 | 21.9 |  |
